Reference: publication PMC9359741 (Clinical Cancer Research, 2022)
Values joined by “and” are separate entries in the source; they are usually repeats but may differ in a detail not shown here. Equal entries are not always repeated.

Assays:
Assay type in all cases: in vivo, human
[1] = test system: selected advanced solid tumors; assay: Phase 1b efficacy; details: for ORR, % (95% CI) / ir-ORR, % (95% CI): confirmed
Summary of the method: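 Oral test compound 200–400 mg QD plus anti-PD-1 antibody 2 mg/kg IV Q3W in patients with measurable or evaluable disease. Investigator assessed best response per RECIST v1.1, with immune-related response also evaluated. ORR used confirmed responses with two-sided 95% CI (Clopper–Pearson exact binomial). All patients receiving ≥1 dose were analysed. PD-L1 status came from screening tissue tested locally.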

[2] = test system: platinum-resistant ovarian cancer (prOVCA); assay: Phase 2 efficacy
Summary of the method: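 Oral test compound 300 mg QD plus anti-PD-1 antibody 200 mg IV Q3W. PD-1/PD-L1 IR cohort: progression on anti-PD-1/PD-L1 (RECIST or irRC). prOVCA cohort: progression ≤6 months after ≥4 platinum cycles. PDA cohort: ≥1 prior systemic line. Investigator assessed best response per RECIST v1.1 and irRC. ORR used confirmed responses with Clopper–Pearson 95% CI; all dosed patients. Screening tissue was profiled for MSI/MMR, TMB and gene expression.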

[3] = Phase 2 plasma pharmacokinetics of ARRY-382 and metabolites; details: for RAUC (accumulation ratio), geometric mean (geometric %CV) / Ctrough, geometric mean (geometric %CV) / RCmax (accumulation ratio), geometric mean (geometric %CV): Cycle 2 day 1, 300 mg; for AUC(0-t) / AUC / Cmax / Tmax: human, plasma, oral, 300 mg; for AUC(0-t): AUClast; for AUC(0-t) / AUC / Cmax: geometric mean (geometric %CV); for AUC: AUCtau; for Tmax: median (range)
Summary of the method: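 Blood was collected for plasma test compound and its N-oxide, N-desmethyl and sulfate metabolites. Trough samples were taken ≤120 min before the oral dose on cycle 1 day 15 and day 1 of cycles 3–6. Doses were 200–400 mg QD in Phase 1b and 300 mg QD in Phase 2. Non-compartmental parameters were estimated per patient in the PK set, reported as geometric mean (geometric %CV) and Tmax as median (range).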

CSF-1R [4] = assay: Phase 1b pharmacodynamic biomarkers
Summary of the method: (§1)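 Blood was drawn for serum CSF-1 and CTX, plus serum osteoprotegerin and non-classical monocytes in Phase 2. Urine was collected for NTX. Samples were taken pre-dose on cycle 1 days 1, 8 and 15, on day 1 of later cycles and at discontinuation. Mean change on cycle 1 day 15 versus cycle 1 day 1 was summarized descriptively, with outliers excluded.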

CSF-1R [5] = assay: Phase 2 pharmacodynamic biomarkers; details: cycle 1 day 15 compared with cycle 1 day 1
Summary of the method: as §1

[6] = Cycle 1 day 1, PD-1/PD-L1 IR, n = 18
[7] = Cycle 2 day 1, PD-1/PD-L1 IR, n = 6

What does the source list for Cc1cccc(Cn2nc(C3CC3)c3c(NC(=O)c4cnc5cc(OCCN6CCN(C)CC6)ccn45)cccc32)n1 [ARRY-382]?
Median OS ([1]; 200-mg cohort): 14.7 [95% CI, 5.2–not reached (NR)] months; Median PFS ([1]; 200-mg cohort): 4.7 (95% CI, 1.4–33.1) months; Median irPFS per irRC ([1]; 200-mg cohort): 3.0 (95% CI, 1.4–16.1) months; DOR of confirmed PR ([1]; 200-mg cohort, 1 patient with MSI-High PDA): 29.2 months; Median OS ([1]; 300-mg cohort): 6.5 (95% CI, 1.0–NR) months; Median PFS ([1]; 300-mg cohort): 2.3 (95% CI, 1.3–5.7) months; Median irPFS per irRC ([1]; 300-mg cohort): 2.5 (95% CI, 1.4–7.1) months; DOR of confirmed PR ([1]; 300-mg cohort, 1 patient with ovarian cancer): 3.1 months; Median OS ([1]; 400-mg cohort): 7.4 (95% CI, 2.1–14.1) months; Median PFS ([1]; 400-mg cohort): 1.4 (95% CI, 0.5–2.6) months; Median irPFS per irRC ([1]; 400-mg cohort): 1.3 (95% CI, 0.5–1.5) months; Best overall response: CR ([1]; ARRY-382 200 mg, N = 6): 0 (0.0) n (%); Best overall response: NE ([1]; ARRY-382 200 mg, N = 6): 1 (16.7) n (%); Best overall response: PD ([1]; ARRY-382 200 mg, N = 6): 1 (16.7) n (%); Best overall response: PR ([1]; ARRY-382 200 mg, N = 6): 1 (16.7) n (%); Best overall response: SD ([1]; ARRY-382 200 mg, N = 6): 3 (50.0) n (%); Immune-related best overall response: CR ([1]; ARRY-382 200 mg, N = 6): 0 (0.0) n (%); Immune-related best overall response: NE ([1]; ARRY-382 200 mg, N = 6): 1 (16.7) n (%); Immune-related best overall response: PD ([1]; ARRY-382 200 mg, N = 6): 1 (16.7) n (%); Immune-related best overall response: PR ([1]; ARRY-382 200 mg, N = 6): 1 (16.7) n (%); Immune-related best overall response: SD ([1]; ARRY-382 200 mg, N = 6): 3 (50.0) n (%); Best overall response: CR ([1]; ARRY-382 300 mg, N = 6): 0 (0.0) n (%); Best overall response: NE ([1]; ARRY-382 300 mg, N = 6): 0 (0.0) n (%); Best overall response: PD ([1]; ARRY-382 300 mg, N = 6): 3 (50.0) n (%); Best overall response: PR ([1]; ARRY-382 300 mg, N = 6): 1 (16.7) n (%); Best overall response: SD ([1]; ARRY-382 300 mg, N = 6): 2 (33.3) n (%); Immune-related best overall response: CR ([1]; ARRY-382 300 mg, N = 6): 0 (0.0) n (%); Immune-related best overall response: NE ([1]; ARRY-382 300 mg, N = 6): 2 (33.3) n (%); Immune-related best overall response: PD ([1]; ARRY-382 300 mg, N = 6): 0 (0.0) n (%); Immune-related best overall response: PR ([1]; ARRY-382 300 mg, N = 6): 1 (16.7) n (%); Immune-related best overall response: SD ([1]; ARRY-382 300 mg, N = 6): 3 (50.0) n (%); Best overall response: CR ([1]; ARRY-382 400 mg, N = 7): 0 (0.0) n (%); Best overall response: NE ([1]; ARRY-382 400 mg, N = 7): 2 (28.6) n (%); Best overall response: PD ([1]; ARRY-382 400 mg, N = 7): 5 (71.4) n (%); Best overall response: PR ([1]; ARRY-382 400 mg, N = 7): 0 (0.0) n (%); Best overall response: SD ([1]; ARRY-382 400 mg, N = 7): 0 (0.0) n (%); Immune-related best overall response: CR ([1]; ARRY-382 400 mg, N = 7): 0 (0.0) n (%); Immune-related best overall response: NE ([1]; ARRY-382 400 mg, N = 7): 4 (57.1) n (%); Immune-related best overall response: PD ([1]; ARRY-382 400 mg, N = 7): 1 (14.3) n (%); Immune-related best overall response: PR ([1]; ARRY-382 400 mg, N = 7): 0 (0.0) n (%); Immune-related best overall response: SD ([1]; ARRY-382 400 mg, N = 7): 2 (28.6) n (%); Best overall response: CR ([1]; Total, N = 19): 0 (0.0) n (%); Best overall response: NE ([1]; Total, N = 19): 3 (15.8) n (%); Best overall response: PD ([1]; Total, N = 19): 9 (47.4) n (%); Best overall response: PR ([1]; Total, N = 19): 2 (10.5) n (%); Best overall response: SD ([1]; Total, N = 19): 5 (26.3) n (%); Immune-related best overall response: CR ([1]; Total, N = 19): 0 (0.0) n (%); Immune-related best overall response: NE ([1]; Total, N = 19): 7 (36.8) n (%); Immune-related best overall response: PD ([1]; Total, N = 19): 2 (10.5) n (%); Immune-related best overall response: PR ([1]; Total, N = 19): 2 (10.5) n (%); Immune-related best overall response: SD ([1]; Total, N = 19): 8 (42.1) n (%); ORR, % (95% CI) ([1]; ARRY-382 200 mg, N = 6): 16.7 (0.4–64.1) %; ir-ORR, % (95% CI) ([1]; ARRY-382 200 mg, N = 6): 16.7 (0.4–64.1) %; ORR, % (95% CI) ([1]; ARRY-382 300 mg, N = 6): 16.7 (0.4–64.1) %; ir-ORR, % (95% CI) ([1]; ARRY-382 300 mg, N = 6): 16.7 (0.4–64.1) %; ORR, % (95% CI) ([1]; ARRY-382 400 mg, N = 7): 0.0 (0.0–41.0) %; ir-ORR, % (95% CI) ([1]; ARRY-382 400 mg, N = 7): 0.0 (0.0–41.0) %; ORR, % (95% CI) ([1]; Total, N = 19): 10.5 (1.3–33.1) %; ir-ORR, % (95% CI) ([1]; Total, N = 19): 10.5 (1.3–33.1) %; Median OS [2]: NR (95% CI, 5.3–NR); Median PFS [2]: 2.1 (95% CI, 1.2–4.1) months; Median irPFS per irRC [2]: 2.5 (95% CI, 1.2–NR) months; Best overall response: CR ([2]; N = 11): 0 (0.0) n (%); Best overall response: NE ([2]; N = 11): 2 (18.2) n (%); Best overall response: PD ([2]; N = 11): 5 (45.5%) n (%) and 5 (45.5) n (%); Best overall response: PR ([2]; N = 11): 0 (0.0) n (%); Best overall response: SD ([2]; N = 11): 4 (36.4%) n (%) and 4 (36.4) n (%); Immune-related best overall response: CR ([2]; N = 11): 0 (0.0) n (%); Immune-related best overall response: NE ([2]; N = 11): 5 (45.5) n (%); Immune-related best overall response: PD ([2]; N = 11): 0 (0.0) n (%); Immune-related best overall response: PR ([2]; N = 11): 0 (0.0) n (%); Immune-related best overall response: SD ([2]; N = 11): 6 (54.5) n (%); ORR, % (95% CI) ([2]; confirmed, N = 11): 0.0 (0.0–28.5) %; ir-ORR, % (95% CI) ([2]; confirmed, N = 11): 0.0 (0.0–28.5) %; RAUC (accumulation ratio), geometric mean (geometric %CV) ([3]; Overall): 2.49 (35.6); Ctrough, geometric mean (geometric %CV) ([3]; Overall, n = 15): 796 (86.9) ng/mL; RCmax (accumulation ratio), geometric mean (geometric %CV) ([3]; Overall, n = 15): 2.06 (41.9); RAUC (accumulation ratio), geometric mean (geometric %CV) ([3]; PD-1/PD-L1 IR, n = 3): 2.67 (36.2); Ctrough, geometric mean (geometric %CV) ([3]; PD-1/PD-L1 IR, n = 6): 878 (70.1) ng/mL; RCmax (accumulation ratio), geometric mean (geometric %CV) ([3]; PD-1/PD-L1 IR, n = 6): 2.52 (39.9); RAUC (accumulation ratio), geometric mean (geometric %CV) ([3]; PDA, n = 3): 3.41 (23.6); Ctrough, geometric mean (geometric %CV) ([3]; PDA, n = 4): 1,480 (17.5) ng/mL; RCmax (accumulation ratio), geometric mean (geometric %CV) ([3]; PDA, n = 4): 2.07 (53.6); RAUC (accumulation ratio), geometric mean (geometric %CV) ([3]; prOVCA, n = 4): 1.87 (16.7); Ctrough, geometric mean (geometric %CV) ([3]; prOVCA, n = 5): 438 (86.5) ng/mL; RCmax (accumulation ratio), geometric mean (geometric %CV) ([3]; prOVCA, n = 5): 1.62 (24.7); AUC(0-t) ([3]; Cycle 1 day 1, Overall, n = 55): 6310 ng·h/mL; AUC(0-t) [3, 6]: 6320 ng·h/mL; AUC(0-t) ([3]; Cycle 1 day 1, PDA, n = 26): 6350 ng·h/mL; AUC(0-t) ([3]; Cycle 1 day 1, prOVCA, n = 11): 6210 ng·h/mL; AUC(0-t) ([3]; Cycle 2 day 1, Overall, n = 15): 28500 ng·h/mL; AUC(0-t) [3, 7]: 26600 ng·h/mL; AUC(0-t) ([3]; Cycle 2 day 1, PDA, n = 4): 47100 ng·h/mL; AUC(0-t) ([3]; Cycle 2 day 1, prOVCA, n = 5): 20700 ng·h/mL; AUC ([3]; Cycle 2 day 1, Overall, n = 15): 30600 ng·h/mL; AUC [3, 7]: 32100 ng·h/mL; AUC ([3]; Cycle 2 day 1, PDA, n = 4): 47100 ng·h/mL; AUC ([3]; Cycle 2 day 1, prOVCA, n = 5): 20700 ng·h/mL; Cmax ([3]; Cycle 1 day 1, Overall, n = 55): 1270 ng/mL; Cmax [3, 6]: 1240 ng/mL; Cmax ([3]; Cycle 1 day 1, PDA, n = 26): 1290 ng/mL; Cmax ([3]; Cycle 1 day 1, prOVCA, n = 11): 1260 ng/mL; Cmax ([3]; Cycle 2 day 1, Overall, n = 15): 2080 ng/mL; Cmax [3, 7]: 2130 ng/mL; Cmax ([3]; Cycle 2 day 1, PDA, n = 4): 2820 ng/mL; Cmax ([3]; Cycle 2 day 1, prOVCA, n = 5): 1580 ng/mL; Tmax [3, 6]: 1.97 h; Tmax ([3]; Cycle 1 day 1, prOVCA, n = 11): 2 h; Tmax [3, 7]: 2 h; Tmax ([3]; Cycle 2 day 1, PDA, n = 4): 3.03 h; Change in mean CTX or NTX (CSF-1R [4]; cycle 1 day 15 compared with cycle 1 day 1): no changes; Increase in mean serum CSF-1 (CSF-1R [4]; cycle 1 day 15 versus cycle 1 day 1, P < 0.05): 4.5 fold; Change in mean CTX or NTX (CSF-1R [5]): no significant changes
